# PP5 inh: inhibitors of human protein phosphatase 5 (PP5); P53041; purified PP5c, OMFP substrate fluorescence; inhibition, % at 6.7 µM; 0.18% of 320,000 active; AID 1987;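 active means inhibition above the campaign's mean inhibition across all tested compounds plus 3 SD, cut at about 9.5% in these data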;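 further: 0% = DMSO only and 100% = 100 µM cantharidin control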
# ASAP1 inh: ASAP1 ArfGAP inhibition | Q9ULH1 | ASAP1-stimulated ARF1 GTP hydrolysis, GDP FP detection | inhibition, % at 16.5 µM | 0.19% of 360,000 active | AID 624377; in the data active means inhibition above about 25%;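 further: 0% = vehicle with enzyme and substrate and 100% = no enzyme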
# ARFGAP1 inh: inhibitors of rat ARFGAP1; Arfgap1-stimulated ARF1 GTP hydrolysis, GDP FP detection; 0.26% of 360,000 active; Q62848; inhibition, % at 16.5 µM;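 active means inhibition above a per-plate limit, mean inhibition of low control wells plus 3 SD, cut at about 25% in these data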;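 further: 0% = DMSO wells with enzyme and 100% = wells lacking Arfgap1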
#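 Material: truncated rat Arfgap1 GAP domain; Incubation: compound-enzyme preincubation 20 min, reaction 120 min, detection 60 min, 25 °C; Read-out: percent inhibition of Arfgap1-stimulated GTP hydrolysis; Technique: FP, GDP Alexa 633 tracer displaced from anti-GDP antibody, 620/688 nm; Controls: No-Arfgap1 wells (100%) versus DMSO full-reaction wells (0%); Replication: single well per compound.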
# PKD1 kinase inh: inhibitors of human PKD1 kinase. 0.056% of 200,000 active. Q15139. inhibition, % (concentration not given with the values). PKD1 kinase fluorescence polarization assay. AID 797; in the data active means inhibition above about 50%
# * = called active by the depositor; . = no result shown. In the library only some 0.54% were active in any assay of this set; here they are far more common.
SMILES,PP5 inh,ASAP1 inh,ARFGAP1 inh,PKD1 kinase inh
O=[N+]([O-])c1ccc(/C=N/Nc2ccc3ccccc3c2)o1,4,25*,-4,0
CCC(CC)C(=O)Nc1cccc(C(=O)Nc2ccc(S(N)(=O)=O)cc2)c1,4,0,7,2
Cn1c(=O)[nH]c(=O)c2c1nc(NC1CCCCC1)n2CCO,2,-1,-3,.
CC(C)(C)N1C(=O)Cc2c1nc(N)c1c(N)nc(N3CCCCC3CO)c(C#N)c21 (stereo unspecified),15*,.,.,3
COC(=O)c1cn(CC(=O)N2C(C)CCCC2C)c2ccccc12 (stereo unspecified),1,10,0,-6
Nc1cccc(Nc2nc(OC(C(F)(F)F)C(F)(F)F)nc(OC(C(F)(F)F)C(F)(F)F)n2)c1,19*,-2,1,-6
CNC(=O)/C(C#N)=C/c1c(N2CC(C)OC(C)C2)nc2ccccn2c1=O (stereo unspecified),1,-10,3,-4
COc1cnc(-c2ccccn2)nc1Sc1ccccc1,11*,-9,-13,4
CSc1ccccc1C(=O)NCc1ccc(F)cc1,-3,-12,6,74*
Cc1cc(NCCCn2ccnc2)n2nc(-c3ccc(Cl)cc3)cc2n1,0,3,-4,0
CC1=NN(c2ccccc2)C(=O)/C1=C\c1ccc(Oc2ccc([N+](=O)[O-])cc2[N+](=O)[O-])cc1,9,13,25*,10
O=C(Nc1ccc(C2=NCCN2)cc1)c1ccc(C(=O)Nc2ccc(C3=NCCN3)cc2)c([N+](=O)[O-])c1,1,3,27*,.
O=C(O)C1C2CCC(O2)C1C(=O)Nc1ccc(Br)cc1F (stereo unspecified),66*,1,-10,.
CCCCc1c(-c2ccccc2OC)ncn1Cc1cccc(F)c1,.,6,-7,.
CCC(C)[C@H]1CNC(=S)N1CCc1cc(C(F)(F)F)cc(C(F)(F)F)c1 (stereo partly specified),9.6*,0,1,5
C=CCNc1cccc2c1S(=O)(=O)N[C@@H](C)CO2,.,7,5,.
COc1ccc(Cl)cc1NC(=S)N1CCN(C(=O)c2ccco2)CC1,2,-3,39*,-7
C=CCCC1CN(Cc2ccc(OC)cc2)S(=O)(=O)c2c(F)cccc2O1 (stereo unspecified),.,9,4,.
CC(C)(C)c1cc(NCCCn2ccnc2)n2ncc(-c3ccc(Cl)cc3)c2n1,10*,-4,20,-7
O=C(CSc1ccc(C(F)(F)F)cc1[N+](=O)[O-])Nc1ccccc1,5,31*,18,-16
CN(C(=O)c1ccc(NC(=O)Cc2cccc(NC(=O)C3CCN(C(=O)CCc4ccccc4)CC3)c2)cc1)C1CC1,.,14,2,.
CC(C)(C)c1ccc(S(=O)(=O)N2CCN(C(=O)C(=O)c3cccc(C(F)(F)F)c3)CC2)cc1,.,-3,5,.
COC(=O)C1=C(C)N(C)C(=NCc2cccc(C(F)(F)F)c2)NC1c1ccc(Cl)cc1 (stereo unspecified),.,5,0,.
Cn1nc(-c2ccc(Cl)cc2)nc2c(=O)n(C)c(=O)nc1-2,12*,.,.,3
O=C(NCc1ccncc1)[C@@H]1CCCN1C(=O)[C@@H]1CCCN1C(=O)c1ccccc1Cl,.,8,4,.
SMILES,PP5 inh,ASAP1 inh,ARFGAP1 inh,PKD1 kinase inh
CCCCCCCCCCCCCCCC[N+](C)(C)CCN(Cc1ccc(OC)cc1)c1ncccn1,11*,.,.,.
COc1ccc(C(=O)Nc2ccccc2-c2nnn(CC(N)=O)n2)cc1,.,4,-6,.
CCOC(=O)c1cc(NC(=O)C2C3C=CC(O3)C2C(=O)O)cc(C(=O)OCC)c1 (stereo unspecified),23*,-5,14,.
O=C(CSc1ccc2nnc(-c3cccnc3)n2n1)c1ccccc1,1,5,4,112*
c1cc2cc(-c3c(-c4ccc5c(c4)OCO5)noc3-c3ccsc3)ccc2[nH]1,4,14,29*,.
COc1ccc(CN2C=C3C(=O)C(C)(OC(=O)C4CCCC4)C(=O)C=C3C=C2c2ccsc2)cc1 (stereo unspecified),7,-1,-7,.
CC(C)[C@H](NC(=O)c1ccc(Cl)c(Cl)c1)C(=O)N1CCC[C@H]1C(=O)NCc1ccccc1,.,4,-2,.
Cc1ccc(Cl)cc1NC(=O)C1C2CCC(O2)C1C(=O)O (stereo unspecified),56*,18,0,.
Cc1sc(NC(=O)C2C3CCC(O3)C2C(=O)O)nc1-c1ccc(CC(C)C)cc1 (stereo unspecified),79*,1,-3,0
CCOC(=O)C1CSCCS(=O)(=O)N1Cc1ccc(F)cc1F (stereo unspecified),.,10,-1,.
OCCNc1nc(Nc2ccc(Br)cc2)nc2ccccc12,3,26*,2,-8
CCCCN(C=O)c1c(CC)nc2c(OCc3ccc(S(C)(=O)=O)cc3)cccn12,.,3,4,.
CCOC(=O)c1cc(NC(=O)C2C3CCC(O3)C2C(=O)O)cc(C(=O)OCC)c1 (stereo unspecified),65*,-3,-7,-5
O=C1c2cccnc2C(=O)N1CO,1,4,-1,-1
CCOC(=O)C1=C(C(=O)OCC)C2N(Cc3ccc(C#N)cc3)c3ccccc3[C@@]23C[C@@H](C(=O)OC)N(S(=O)(=O)c2ccc(C)cc2)C3=N1 (stereo partly specified),.,-9,1,.
COc1cc2sc3cc(NCCCN4CCOCC4)ccc3c(=O)c2cc1OC,.,11,31*,.
CC1=NN(c2ccccc2)C(=O)/C1=C/c1c(O)n(-c2ccc(F)c(Cl)c2)[nH]c1=O,10*,.,.,-4
O=C(c1ccco1)[C@@H]1[C@@H]2C(=O)N(c3ccccc3)C(=O)[C@@H]2C2c3ccccc3C=CN21 (stereo partly specified),4,34*,2,16
COC(=O)c1cc(NC(=O)CC2SC(=Nc3ccccc3)N(CCc3c[nH]c4ccccc34)C2=O)cc(C(=O)OC)c1 (stereo unspecified),2,28*,16,2
Nc1nc2c(ncn2[C@@H]2O[C@H](C(=O)NCCCc3ccccc3)[C@@H](O)[C@H]2O)c(=O)[nH]1,.,10,-6,.
C[C@H](CO)N1C[C@H](C)[C@H](CN(C)C(=O)Nc2cccc(F)c2)OCc2cnnn2CCCC1=O,.,-4,5,.
C[C@@H]1CN([C@@H](C)CO)C(=O)CCCn2nncc2CO[C@H]1CN(C)CC1CC1,.,8,2,.
O=C(NC(=S)Nc1ccc(CN2CCOCC2)cc1)c1ccc(-c2ccc(Br)cc2)o1,-4,.,.,.
O=C(Nc1cccc(F)c1)c1ccc(-c2ccccc2C(F)(F)F)o1,.,2,2,-11
NNC(=O)c1ccc(CSc2nc3ccccc3[nH]2)cc1,1,2,-12,-6
COC(=O)[C@]12C[C@H](CC(=O)NCc3cccs3)C(=O)N(Cc3ccccc3)C1=C[C@H](C1CCCC1)O[C@@H]2C,.,14,3,.
C=CCNC(=S)Nc1ccc2nsnc2c1,4,-8,9,-5
Cc1ccc(NC2=C/C(=N\S(=O)(=O)c3cccs3)c3ccccc3C2=O)c(C)c1,6,.,.,-2

# Source: PubChem (several laboratories)
